CXCR6 block: blocks human CXCR6 beta-arrestin recruitment | O00574 | CHO-K1 PathHunter CXCR6 beta-arrestin, luminescence | inhibition, % at 20 µM | 360,000 compounds, 0.36% hits | AID 602244; in the data active means inhibition above about 34%, passing the limit was not always enough;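 further: antagonist mode with CXCL16 agonist at 10 nM final; 0% = 10 nM CXCL16 with DMSO and 100% = unstimulated wells without agonist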
Target sequence (O00574 whole entry, looked up): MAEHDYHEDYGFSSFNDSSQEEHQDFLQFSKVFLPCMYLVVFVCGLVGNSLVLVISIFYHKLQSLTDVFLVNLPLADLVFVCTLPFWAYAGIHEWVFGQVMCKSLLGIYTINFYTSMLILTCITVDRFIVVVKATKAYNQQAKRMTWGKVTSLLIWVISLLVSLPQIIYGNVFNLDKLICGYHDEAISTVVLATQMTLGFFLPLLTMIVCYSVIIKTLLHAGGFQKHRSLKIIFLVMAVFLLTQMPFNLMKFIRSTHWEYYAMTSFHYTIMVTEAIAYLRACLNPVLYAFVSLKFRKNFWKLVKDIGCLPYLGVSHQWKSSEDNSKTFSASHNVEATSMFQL
CCR6 antag: blocks CCL20-driven beta-arrestin recruitment at human CCR6. P51684. 340,000 compounds, 0.49% hits. CHO-K1 CCR6 PathHunter beta-arrestin, luminescence, CCL20-stimulated. inhibition, % at 20 µM. AID 493098;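 active means compounds whose inhibition of the agonist-driven luminescence signal at 20 µM reaches about 50%, limit read from the data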;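 further: cells stimulated with CCL20 at 14 nM final; plate controls were DMSO with CCL20 for no effect and DMSO without agonist for full effect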
APJ antag: blocks the human apelin receptor APJ; 330,000 compounds, 0.32% hits; P35414; CHO-K1 APJ beta-arrestin complementation, luminescence; inhibition, % at 20 µM;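 active means inhibition above about 40% at 20 µM, limit read from the data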;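 further: cells challenged with 10 nM apelin-13 agonist together with compound; plate controls were apelin-13 plus DMSO wells for no effect and DMSO wells lacking apelin-13 for full effect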
B2AR ag: agonists of human beta-2 adrenergic receptor inducing internalization; P07550; Am2.2-beta2AR cells, FAP receptor internalization, flow cytometry; response, % (no concentration beside the values); 340,000 compounds, 0.43% hits; AID 504454;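 active means response above a set limit, near 3 SD of response in nonfluorescent compounds, cut at about 42% in these data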
APJ agonist: agonists of human APJ apelin receptor | activation, % at 20 µM | 330,000 compounds, 0.11% hits | CHO-K1 APJ PathHunter beta-arrestin, luminescence; 0% DMSO wells, 100% apelin | P35414;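 active means activation more than six SD over the plate average, tested at 20 µM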;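 further: 0% = DMSO alone and 100% = apelin-13 at 10 nM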
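Test system: CHO-K1 APJ beta-arrestin complementation cell line | Compound: Single test compound dose, 20 µM final, 1% DMSO | Incubation: Compound 90 min 25 °C, reagent 1 h | Measured by: beta-gal luminescence | Read-out basis: APJ–arrestin association signal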
PfG6PD inh: PfG6PD (Plasmodium falciparum) enzyme inhibition; inhibition, % at 20 µM; PfGluPho enzyme, NADPH resazurin-diaphorase fluorescence; 350,000 compounds, 0.78% hits; AID 504690;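 active means inhibition reaching at least a set limit at 20 µM in the primary screen, cut at about 59% in these data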;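 further: 0% = DMSO wells with substrate and 100% = DMSO wells lacking glucose-6-phosphate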
PfGluPho conf: PfG6PD inhibition, single-dose confirmed; inhibition, % at 20 µM; recombinant PfGluPho, NADPH-diaphorase-resazurin fluorescence; shares compounds with PfG6PD inh; 2,400 compounds, 34% hits; AID 504753;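 active means inhibition of at least 50% at 20 µM in any single replicate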;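 further: 0% = DMSO with substrate and 100% = DMSO lacking glucose-6-phosphate substrate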
Diaph ctr 10uM: counter-screen for P. falciparum G6PD inhibitors: diaphorase inhibitors, oxidizers | 820 compounds, 39% hits | inhibition, % at 20 µM | shares compounds with PfG6PD inh | diaphorase-coupled resazurin reduction, fluorescence, NADPH 10 uM | AID 504862;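 active means average inhibition reaching 50% or more with the compound at 20 µM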;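 further: resorufin red fluorescence formed as diaphorase reduces resazurin using NADPH; 0% = DMSO with enzyme and 100% = DMSO without enzyme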
Diaph ctr 30uM: diaphorase inhibition or oxidation at 30 uM NADPH | Diaphorase/resazurin coupled assay, resorufin fluorescence | shares compounds with PfG6PD inh | inhibition, % at 20 µM | 820 compounds, 29% hits;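 active means inhibition averaging 50% or more, tested at 20 µM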;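 further: 0% = DMSO with enzyme and 100% = DMSO wells lacking diaphorase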
Numbers without * were called inactive; . = no result given. In the library only some 1.7% were active in any assay of this set; here they are far more common.

SMILES | CXCR6 block | CCR6 antag | APJ antag | B2AR ag | APJ agonist | PfG6PD inh | PfGluPho conf | others
O=C(/C=C/[C@H]1O[C@@H](n2cnc3c(NC(=O)c4ccccc4)ncnc32)[C@H](O)[C@@H]1O)NCCCc1ccccc1 | 3 | . | . | . | . | . | .
CSc1nnc(NC(=O)c2ccc3c(c2)OCO3)s1 | -6 | -5 | 2 | 2 | -3 | 96* | 74* | Diaph ctr 10uM=49;Diaph ctr 30uM=48
COc1ccccc1/C=N/NC(=O)CCSc1ccccc1 | -1 | 4 | -11 | -5 | 0 | 63* | 72* | Diaph ctr 10uM=65*;Diaph ctr 30uM=67*
Cc1ccc(N2CCN(S(=O)(=O)c3ccc(C)cc3)CC2)cc1 | -4 | 6 | 1 | 0 | 0 | -7 | .
CCOc1ccccc1-n1c(=S)sc2c(=O)n(-c3ccc(F)cc3)c(SCC(=O)O)nc21 | -3 | 10 | 16 | -2 | -1 | 69* | 17
COc1ccc(OCC(=O)NNC(=O)c2cc3ccccc3o2)cc1 | -1 | -3 | 7 | -8 | 0 | -5 | .
Cc1cc2cc(CN(Cc3ccc4c(c3)OCO4)C(=O)c3ccco3)c(=O)[nH]c2cc1C | 2 | 9 | -9 | -3 | 0 | 82* | 38
Cc1onc(C(=O)Nc2sc3c(c2C(N)=O)CCCC3)c1[N+](=O)[O-] | 5 | 17 | -6 | -9 | -6 | 64* | 47
COc1ccc(NC2CCCN(C(=O)CCC3=NNC(=O)CC3)C2)cc1 (stereo unspecified) | -11 | -1 | 2 | 2 | -2 | -5 | .
c1ccc(Nc2nc(-c3ccccn3)cs2)cc1 | -2 | 11 | -6 | -9 | -4 | 12 | .
CCn1c(N)c(C(=O)NCCCOC)sc1=S | 6 | 6 | -11 | 3 | -2 | 65* | 13
CCOC(=O)c1ccc(S(=O)(=O)Nc2cc(S(=O)(=O)N3CCOCC3)ccc2O)cc1 | -5 | -7 | 13 | 3 | -4 | 60* | 10
COc1cc(OC)c(C2CC(=O)N3CN(c4ccc(C)cc4)CSC3=C2C#N)cc1OC (stereo unspecified) | 5 | 6 | -23 | 6 | 1 | 89* | 40
COc1cccc(-c2cccc(NC(=O)C3CCN(Cc4ccon4)CC3)c2)c1 | 0 | -2 | 2 | 0 | 5 | 5 | .
Nc1ccc(S(N)(=O)=O)cc1 | -4 | 3 | 5 | -11 | 4 | -3 | .
CN(CC(=O)NCc1ccco1)C(=O)C1CC(=O)N(c2ccc3c(c2)OCCO3)C1 (stereo unspecified) | 5 | -3 | -14 | -3 | -2 | -16 | .
COc1ccc(CN(C)[C@H]2C[C@H]3c4[nH]c5ccccc5c4CCN3C[C@H]2[C@H](C)O)cc1 | 4 | . | . | . | . | 7 | .
COCCNc1c(-c2ccc(OC)cc2)nc2ccc(Cl)cn12 | -4 | 14 | -6 | 2 | 1 | 65* | 41
O=C(CN1CCN(c2ccc(O)cc2)CC1)Nc1ccc2c(c1)OCCO2 | -6 | -5 | -33 | 2 | 8 | 71* | 21
Cc1ccc(NC(=O)c2ccc(=O)[nH]c2)cc1S(=O)(=O)N1CCCCCC1 | -8 | 1 | 6 | -5 | -3 | 7 | .
Cc1ccc(N2CN(CCc3ccccc3)CNC2=S)cc1 | -2 | 3 | 14 | 3 | -6 | -3 | .
CCSC1=C(C#N)C(c2ccc(OC)c(OC)c2)CC(=O)N1 (stereo unspecified) | 9 | -5 | -13 | -3 | -5 | 7 | .
COc1ccc(-c2cn3cc(Cl)ccc3n2)cc1OC | -2 | 2 | 13 | -7 | 2 | 133* | 77* | Diaph ctr 10uM=62*;Diaph ctr 30uM=57*

Bioassay records (PubChem BioAssay)
